Experimental data: ChEMBL document CHEMBL4382285, “Discovery of Novel Retigabine Derivatives as Potent KCNQ4 and KCNQ5 Channel Agonists with Improved Specificity” (ACS Med Chem Lett, 2019)

Experiments:
[1] = target: T1, Potassium voltage-gated channel subfamily KQT member 1 (Homo sapiens, UniProt P51787); test: Activity at human KCNQ1 expressed in CHOK1 cells assessed as ratio of amplitude of outward current in presence of test compound to amplitude of outward current in absence of test compound at 10 uM at -10 mV by whole cell patch clamp assay; type: cell-based
T1 sequence (P51787 whole entry): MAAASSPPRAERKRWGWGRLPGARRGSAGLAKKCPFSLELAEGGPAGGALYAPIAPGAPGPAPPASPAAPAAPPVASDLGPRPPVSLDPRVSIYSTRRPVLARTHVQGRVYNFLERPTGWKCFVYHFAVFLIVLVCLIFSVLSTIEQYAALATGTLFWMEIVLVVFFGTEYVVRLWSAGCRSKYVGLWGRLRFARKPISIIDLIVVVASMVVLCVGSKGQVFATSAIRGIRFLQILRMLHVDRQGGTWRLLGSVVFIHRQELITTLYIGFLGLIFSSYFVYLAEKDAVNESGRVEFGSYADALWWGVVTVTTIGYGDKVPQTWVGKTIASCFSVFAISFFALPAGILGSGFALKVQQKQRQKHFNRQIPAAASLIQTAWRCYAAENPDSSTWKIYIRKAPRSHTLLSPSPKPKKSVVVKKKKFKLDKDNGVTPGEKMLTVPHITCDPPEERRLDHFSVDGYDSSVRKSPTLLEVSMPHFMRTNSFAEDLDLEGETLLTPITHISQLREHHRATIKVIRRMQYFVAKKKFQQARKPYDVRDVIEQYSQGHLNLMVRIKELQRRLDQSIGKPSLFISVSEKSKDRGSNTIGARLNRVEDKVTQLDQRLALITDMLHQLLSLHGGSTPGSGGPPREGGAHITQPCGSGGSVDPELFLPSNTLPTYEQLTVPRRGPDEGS
Outline: (§1)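 CHO-K1 cells individually transfected with a single KCNQ subtype; whole-cell voltage clamp. Held at −80 mV, stepped from −90 to +60 mV in 10 mV increments (1500 ms), then to −120 mV for 500 ms. Outward current at −10 or +60 mV measured before (I0) and after (I) 10 μM compound; I/I0 >1 counts as activation. More than four cells per compound.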

[2] = target: T2, Potassium voltage-gated channel subfamily KQT member 4 (Homo sapiens) (UniProt P56696); test: Activity at human KCNQ4 expressed in CHOK1 cells assessed as ratio of amplitude of outward current in presence of test compound to amplitude of outward current in absence of test compound at 10 uM at +60 mV by whole cell patch clamp assay; type: cell-based; outline: as §1
T2 sequence (whole entry): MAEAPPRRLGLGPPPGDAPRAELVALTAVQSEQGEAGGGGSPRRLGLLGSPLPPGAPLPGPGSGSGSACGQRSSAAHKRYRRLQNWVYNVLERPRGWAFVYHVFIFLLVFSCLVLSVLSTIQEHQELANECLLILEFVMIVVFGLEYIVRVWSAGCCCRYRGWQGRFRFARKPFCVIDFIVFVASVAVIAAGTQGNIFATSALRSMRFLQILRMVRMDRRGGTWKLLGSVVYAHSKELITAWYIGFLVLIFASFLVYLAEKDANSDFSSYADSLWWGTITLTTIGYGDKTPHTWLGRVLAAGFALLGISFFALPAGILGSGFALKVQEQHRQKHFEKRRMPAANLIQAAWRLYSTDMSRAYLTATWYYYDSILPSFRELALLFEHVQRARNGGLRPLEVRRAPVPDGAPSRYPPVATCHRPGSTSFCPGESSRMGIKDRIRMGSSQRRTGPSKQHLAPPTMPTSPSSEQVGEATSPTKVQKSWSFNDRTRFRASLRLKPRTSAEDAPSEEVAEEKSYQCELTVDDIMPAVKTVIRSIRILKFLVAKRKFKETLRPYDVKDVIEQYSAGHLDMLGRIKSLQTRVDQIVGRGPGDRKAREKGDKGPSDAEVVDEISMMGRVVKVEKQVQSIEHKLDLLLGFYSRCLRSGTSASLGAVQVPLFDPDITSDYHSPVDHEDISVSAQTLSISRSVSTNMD

C#CCN(Cc1ccc(F)cc1)c1ccc(NC(=O)OCC)c(NC(=O)OCC)c1
Ratio [1]: 1
Ratio [2]: 6.6
